The nature of this assay: Growth inhibition of human H441 cells assessed as ATP level after 96 hrs by CellTiter-Glo assay. Type of assay: functional. Particulars: NCI-H441, 96 h. The procedure, abridged:
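NSCLC lines maintained as in earlier work and authenticated by mutational analysis and SNP arrays. Cells were plated in 384-well format and allowed 24 h before compound addition as 10 threefold serial dilutions (DMSO stocks). After 96 h, viability was read as cellular ATP by CellTiter-Glo. GI50 was fitted with an R package.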

With `CN(C)C/C=C/C(=O)Nc1ccc2c(C#N)cnc(Nc3cccc(Br)c3)c2c1`, the GI50 was 19.1 µM.

(Values after ChEMBL document CHEMBL1641579, “Synthesis and biological evaluation of 7-substituted-1-(3-bromophenylamino)isoquinoline-4-carbonitriles as inhibitors of myosin light chain kinase and epidermal growth factor receptor” (Bioorg Med Chem, 2011).)
